# The list is not random: actives were taken first. Their share in the collection is about 5.5%.
# RAM inhibit – yeast RAM network inhibition. S. cerevisiae dse1pr::URA3 reporter, 5-FOA growth OD615, 2 d; analog-sensitive cbk1-as2 kinase mutant strain. AID 868. inhibition, % at 50 µM. 190,000 tested, 1.8% active;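 active = inhibition above a set limit, 3 SD over mean compound inhibition, cut at about 8.4% in these data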;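 note: 0% = DMSO-only wells with no growth and 100% = 10 µM 1-NA-PP1 full growth; inhibition rescues growth on 5-FOA so higher OD means more RAM inhibition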
# Yeast growth inh – reduces growth of yeast BB579 in restrictive medium; AID 804; inhibition, % at 10 µM; S. cerevisiae BB579 growth, OD615, 48 h; 140,000 tested, 0.51% active;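 active = inhibition above a set limit, 3 SD over the mean compound inhibition, cut at about 44% in these data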
#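 System: Saccharomyces cerevisiae DeaD strain BB579, replicative lifespan model yeast | Buffer or medium: Restrictive glucose-based CSMM-D medium | Times: 4 h preincubation and 48 h exposure at 30 °C | Detection: OD615 turbidity measurement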
# Yeast lifespan up – yeast lifespan extension; S. cerevisiae growth with nicotinamide, OD615; deaD strain in restrictive glucose medium; inhibition of the nicotinamide effect, % at 10 µM; 130,000 tested, 0.68% active;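 active = inhibition above a set limit, placed 3 SD over the median of all compounds, cut at about 26% in these data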;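 note: 0% = nicotinamide-treated wells and 100% = cells grown without nicotinamide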
#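 assay system = DeaD-strain S. cerevisiae | buffer or medium = restrictive glucose medium | reagent = 1.5 mM nicotinamide | compound = 10 µM single point, 0.25% DMSO | incubation = 48 h compound exposure at 30 °C, humidified | signal = OD615 measurement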
# WT yeast gro inh – growth inhibition of WT yeast, mitochondrial fusion screen; 190,000 tested, 2.1% active; mitochondrial fusion phenotypic screen, WT strain; AID 1362; inhibition, % at 10 µM; in the data active = inhibition above about 58%; tested in S. cerevisiae
# KCC2 mod – modulators of human KCC2 chloride dependent transport; Q9H2X9; 190,000 tested, 2.2% active; KCC2 cells, thallium flux FluoZin-2 fluorescence; B-score of Tl+ flux slope (higher = more flux/activation; lower = inhibition) at 10 µM;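 active = thallium flux slope and its plate-corrected score both differing from the plate sample mean at a set confidence after two filtering rounds, in either direction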;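 note: slope of fluorescence scaled to starting intensity during 10 to 20 s after thallium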
# Active calls of the source: *; · = no result given.
SMILES,RAM inhibit,Yeast growth inh,Yeast lifespan up,WT yeast gro inh,KCC2 mod
COCCNC(=O)c1cccc(Nc2nc(-c3ccccc3)c3cc(Cl)ccc3n2)c1,5.4,-20.2,-2.1,60.6*,-0.46
Cc1ccc(C)c(NC(=S)NNC(=O)c2cc3c(s2)CCC(C)C3)c1 (configuration not stated),1.2,-20.7,0.4,4.1,28.4*
C=CCNC(=O)COc1ccc(Br)cc1Cl,-0.2,-10.3,-6.8,1.2,·
COc1ccc2c(c1)CCC1=C2NC(=S)NC1c1ccc(N(C)C)cc1 (configuration not stated),0.0,·,·,81.4*,0.282
Oc1nc(Nc2ccc(Cl)cc2Cl)sc1/C=C1\C=Nc2ccccc21,6.9,12.1,-4.8,83.0*,-0.534
Clc1ccc(CN2CCN(c3ncnc4scc(-c5cccs5)c34)CC2)cc1,0.3,-28.6,3.0,60.3*,·
COc1cccc(-c2nnc3sc(-c4ccccc4)nn23)c1,8.9*,-16.8,·,3.1,-1.44
CC(=NCCc1c(C)[nH]c2ccc(C)cc12)C1=C(O)CC(c2ccccc2)CC1=O (configuration not stated),3.3,-11.8,57.7*,15.1,0.0229
CC(C)CC(=O)NC(=S)N(Cc1ccccc1)Cc1ccccc1,2.4,-28.9,8.4,64.2*,49.3*
CC(=O)c1sc(NC(=O)COc2ccc(Cl)cc2C)nc1C,·,·,·,·,0.743
COc1ccc(Nc2nc(N3CCCCC3)c3ccccc3n2)cc1,1.6,-68.1,-14.1,74.6*,·
Clc1cccc(Nc2ncnc3ccc(Br)cc23)c1,3.9,-34.6,-29.7,72.8*,·
O=C1C(Cl)=C(NC2CCCCC2)C(=O)N1Cc1ccccc1,5.6,·,·,69.8*,0.979
Fc1cccc2sc(Nc3nc4cc5c(cc4s3)OCO5)nc12,2.1,-37.4,-2.4,24.2,22.7*
COC(=O)C1=C(C)C(c2ccc(OC)cc2OC)NC(=O)N1 (configuration not stated),2.0,-49.3,-8.7,-12.7,-0.199
O=C(CC12CC3CC(CC(C3)C1)C2)Nc1cccc2ncccc12,0.0,-70.5,-6.7,9.8,·
Cc1ccccc1C(=O)NNC(=O)CSc1nc2ccccc2c(=O)[nH]1,·,·,·,·,-0.872
c1ccc(C(c2ccccc2)c2nc(-c3cccnc3)no2)cc1,1.0,20.8,-5.2,85.6*,·
Cc1ccn2c(NC3CCCC3)c(-c3ccccn3)nc2c1,0.3,·,·,76.5*,-1.15
CN1CCN(C(=O)CSc2ccc(C(F)(F)F)cc2[N+](=O)[O-])CC1,-0.3,-17.3,30.0*,0.6,-0.0183
Cc1ccc(Nc2ccc(-n3ccnc3)nn2)cc1C,0.5,-28.7,-14.6,68.6*,1.06
COc1ccc2nc(N3C(=O)/C(=C/c4ccccc4)NC3=S)sc2c1,7.5,-5.8,13.8,-1.9,75.5*
O=C(O)CC1SC(=Nc2ccccc2)N(c2ccccc2)C1=O (configuration not stated),1.0,2.0,-7.5,5.6,0.371
COc1ccc(Nc2nnc(SCC3CCCCO3)s2)cc1 (configuration not stated),0.4,·,·,4.8,-0.183
CC(C)CCNC(=O)NC(=O)COC(=O)C1CCN(S(=O)(=O)c2ccccc2F)CC1,5.6,-41.7,2.6,3.1,0.658
SMILES,RAM inhibit,Yeast growth inh,Yeast lifespan up,WT yeast gro inh,KCC2 mod
CCCN1Cc2cccc(C(=O)NC(CC(=O)OCC)c3ccc(OC(C)C)cc3)c2C1=O (configuration not stated),2.3,·,·,38.3,-0.798
Cc1cc(Nc2ccc(Cl)cc2)nc(NCc2ccccc2)n1,8.4*,-28.1,-9.6,96.8,-0.361
CC12CCC(C(=O)NCc3ccc4c(c3)OCO4)(C(=O)C1=O)C2(C)C (configuration not stated),0.6,-24.7,5.4,2.2,·
O=C(Nc1ccc(Br)c2cccnc12)c1ccc(Cn2cc(Cl)cn2)o1,10.6*,-42.7,5.8,7.6,2.04
O=C(Nc1nccs1)c1c(O)c2cccc3c2n(c1=O)CCC3,0.9,-23.4,29.8*,25.6,-0.619
Cc1ccc(CNC(=O)Cn2cccc2C(=O)c2ccccc2C)cc1,4.6,·,·,-0.7,-0.265
COc1cccc(N2C(C(C)=O)=NN(c3ccccc3)C2c2ccc(N3CCOCC3)cc2)c1 (configuration not stated),1.9,-15.2,2.9,12.8,-0.139
COc1ccc(C2=NN(c3nc(-c4ccccc4)c(CC(=O)O)s3)C(c3ccco3)C2)cc1 (configuration not stated),4.1,-12.9,30.5*,9.9,-2.42
CNC(=S)N(CCc1c(C)[nH]c2ccc(C)cc12)Cc1cccs1,4.1,·,·,65.3*,-0.235
O=c1[nH]cnc2cc(-c3ccccc3)sc12,0.9,-14.3,-26.8,0.6,·
O=C1CN(C(=O)COc2ccc(F)cc2Br)c2ccccc2N1,2.4,·,·,-23.3,-0.121
O=C(CCn1nc(-c2ccccc2)c2ccccc2c1=O)NCC1CCCO1 (configuration not stated),0.9,5.1,-9.8,63.2*,·
c1ccc(-c2nnc3n2N=C(c2ccc4c(c2)OCO4)CS3)nc1,9.2*,-55.2,-3.0,-0.6,-1.34
CCN(Cc1ccncc1)C(=O)C1CCN(S(=O)(=O)c2cccs2)CC1,1.5,-29.4,-4.9,-17.2,-0.583
Cc1nnc(SCC(=O)N2CCN(C(=O)c3ccco3)CC2)n1-c1ccccc1,0.8,·,·,0.5,0.867
Cc1ccc(-c2nn(CCC(=O)NCC3CCCO3)c(=O)c3ccccc23)cc1 (configuration not stated),0.4,-17.1,-7.9,-15.3,-1.08
COCCn1c(=O)[nH]c(=O)c2cc(C(=O)c3cc(Cl)ccc3O)cnc21,2.6,·,·,62.8*,-1.52
COc1ccc(/C=C2\SC(=O)NC2=S)cc1OC,2.6,-15.8,-3.0,16.3,11.7*
O=S(=O)(Nc1ccc(Cl)cc1)c1ccc2c(c1)CCO2,·,·,·,·,-1.36
C=CCC1(/C=N/O)CCOC(C)(C)C1 (configuration not stated),·,·,·,·,0.13
CN(C)C(CNC(=O)c1cc(S(=O)(=O)N(C)c2ccccc2)ccc1Cl)c1cccs1 (configuration not stated),1.1,·,·,-3.3,-2.79
CCCCn1c(N)c(C(=S)NC(=O)CC(C)(C)C)c(=O)n(C)c1=O,0.4,-6.3,-3.4,68.2*,28.1*
CCOC(=O)C1=C(c2ccccc2)N=C2SCC(=O)N2C1c1ccc(OC)c(OC)c1 (configuration not stated),1.6,-32.7,-8.4,-8.9,0.389
O=C(CSc1nc2ccccc2c(=O)n1Cc1ccco1)NCc1ccccc1,·,·,·,·,3.98*
CC(C)(C)c1nnc(NC(=O)c2cc(-c3ccccc3)nc3ccccc23)s1,1.8,-48.2,-0.2,30.5,-0.427

# Bioassay records deposited in PubChem by several laboratories.
